# According to PMC7821153 (Chemical Biology & Drug Design, 2020):
# Columns and labels:
# Format in all cases: cell-based
# [1] = Cellular cytotoxicity, ATP-dependent luminescence assay
# How it was run: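 Cytotoxicity measured by ATP-dependent luminescence, with CC50 derived. Values are from three independent experiments (n = 3), and standard deviations are reported.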
# [2] = tested on: HIV-1 RT-resistant mutant K101E; test: Single-round infectivity assay, K101E; conditions: Human immunodeficiency virus 1, read-out: EC50 K101E
# How it was run: (§1)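 Single-round infection with the HIV-1-based vector pNLNgoMIVR-ΔENV.LUC (Env-deleted, luciferase-carrying) bearing the indicated RT mutation(s), used to derive EC50. The mutant vectors are previously described constructs.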
# [3] = tested on: HIV-1 NNRTI-resistant mutant P236L; test: Single-round infectivity assay, P236L; conditions: read-out: EC50 P236L; single-round infection, n = 3
# How it was run: as §1
# [4] = tested on: HIV-1 RT-resistant mutant M184V; test: Single-round infectivity assay, M184V; conditions: read-out: EC50 M184V; single-round infection, n = 3
# How it was run: as §1
# [5] = tested on: HIV-1 DOR-resistant mutant L234I; test: Single-round infectivity assay, L234I; conditions: read-out: EC50 L234I; single-round infection, n = 3
# How it was run: as §1
# WT HIV-1 = test: Single-round infectivity assay, WT RT vector
# How it was run: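 Single-round infection with an HIV-1-based vector (pNLNgoMIVR-ΔENV.LUC, Env-deleted, luciferase-carrying) with wild-type RT, used to derive EC50. Therapeutic index is calculated from CC50 (ATP-dependent luminescence assay) and wild-type EC50. Three independent experiments (n = 3), with standard deviations.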
# [6] = tested on: HIV-1 NNRTI-resistant mutant K103N/P225H; test: Single-round infectivity assay, K103N/P225H; conditions: Human immunodeficiency virus 1, read-out: EC50 K103N/P225H
# How it was run: as §1
# [7] = tested on: HIV-1 NNRTI-resistant mutant H221Y; test: Single-round infectivity assay, H221Y; conditions: Human immunodeficiency virus 1, read-out: EC50 H221Y
# How it was run: as §1
# [8] = tested on: HIV-1 NNRTI-resistant mutant L100I; test: Single-round infectivity assay, L100I; conditions: Human immunodeficiency virus 1, read-out: EC50 L100I
# How it was run: as §1
# [9] = tested on: HIV-1 NNRTI-resistant mutant V106A/G190A/F227L; test: Single-round infectivity assay, V106A/G190A/F227L; conditions: Human immunodeficiency virus 1, read-out: EC50 V106A/G190A/F227L
# How it was run: as §1
# [10] = tested on: HIV-1 NNRTI-resistant mutant M230L; test: Single-round infectivity assay, M230L; conditions: Human immunodeficiency virus 1, read-out: EC50 M230L
# How it was run: as §1
# [11] = tested on: HIV-1 NNRTI-resistant mutant L100I/K103N; test: Single-round infectivity assay, L100I/K103N; conditions: Human immunodeficiency virus 1, read-out: EC50 L100I/K103N
# How it was run: as §1
# [12] = tested on: HIV-1 RT-resistant mutant E40K; test: Single-round infectivity assay, E40K; conditions: read-out: EC50 E40K; single-round infection, n = 3
# How it was run: as §1
# [13] = tested on: HIV-1 NNRTI-resistant mutant E138K; test: Single-round infectivity assay, E138K; conditions: Human immunodeficiency virus 1, read-out: EC50 E138K
# How it was run: as §1
# [14] = tested on: HIV-1 NNRTI-resistant mutant G190S; test: Single-round infectivity assay, G190S; conditions: read-out: EC50 G190S; single-round infection, n = 3
# How it was run: as §1
# [15] = tested on: HIV-1 NNRTI-resistant mutant K103N; test: Single-round infectivity assay, K103N; conditions: Human immunodeficiency virus 1, read-out: EC50 K103N
# How it was run: as §1
# [16] = tested on: HIV-1 RT-resistant mutant D67E; test: Single-round infectivity assay, D67E; conditions: read-out: EC50 D67E; single-round infection, n = 3
# How it was run: as §1
# [17] = tested on: HIV-1 NNRTI-resistant mutant Y188L; test: Single-round infectivity assay, Y188L; conditions: Human immunodeficiency virus 1, read-out: EC50 Y188L
# How it was run: as §1
# [18] = tested on: HIV-1 RT-resistant mutant K101E/M184I; test: Single-round infectivity assay, K101E/M184I; conditions: read-out: EC50 K101E/M184I; single-round infection, n = 3
# How it was run: as §1
# [19] = tested on: HIV-1 RT-resistant mutant K101E/M184V; test: Single-round infectivity assay, K101E/M184V; conditions: read-out: EC50 K101E/M184V; single-round infection, n = 3
# How it was run: as §1
# [20] = tested on: HIV-1 NNRTI-resistant mutant Y181C; test: Single-round infectivity assay, Y181C; conditions: Human immunodeficiency virus 1, read-out: EC50 Y181C
# How it was run: as §1
# [21] = tested on: HIV-1 NNRTI-resistant mutant G190A; test: Single-round infectivity assay, G190A; conditions: read-out: EC50 G190A; single-round infection, n = 3
# How it was run: as §1
# [22] = tested on: HIV-1 NNRTI-resistant mutant K103N/Y181C; test: Single-round infectivity assay, K103N/Y181C; conditions: Human immunodeficiency virus 1, read-out: EC50 K103N/Y181C
# How it was run: as §1
smiles,measurement,setting,value
"Cc1cc(/C=C/C#N)cc(C)c1-n1cnc2cnc(Nc3ccc4cc(C#N)ccc4c3)nc21 [Compound 10, (E)‐6‐((9‐(4‐(2‐cyanovinyl)‐2,6‐dimethylphenyl)‐9H‐purin‐2‐yl)amino)‐2‐naphthonitrile]",CC50,[1],10.8 ± 1.2 µM
same,EC50,[2],0.0134 ± 0.001 µM
same,EC50,[3],0.0016 ± 0.0001 µM
same,EC50,[4],0.0031 ± 0.0004 µM
same,EC50,[5],0.0023 ± 0.0002 µM
same,EC50,"WT HIV-1; Human immunodeficiency virus 1, read-out: EC50 WT",0.0023 ± 0.0002 µM
same,TI (therapeutic index),WT HIV-1; calculated from CC50 and WT EC50,"4,696"
same,EC50,[6],0.103 ± 0.0081 µM
same,EC50,[7],0.0034 ± 0.0003 µM
same,EC50,[8],0.0242 ± 0.0061 µM
same,EC50,[9],0.007 ± 0.0005 µM
same,EC50,[10],0.0338 ± 0.0027 µM
same,EC50,[11],0.386 ± 0.0199 µM
same,EC50,[12],0.0042 ± 0.0007 µM
same,EC50,[13],0.0327 ± 0.0044 µM
same,EC50,[14],0.0021 ± 0.0001 µM
same,EC50,[15],0.0245 ± 0.0049 µM
same,EC50,[16],0.01 ± 0.0019 µM
same,EC50,[17],0.18 ± 0.0147 µM
same,EC50,[18],0.014 ± 0.0001 µM
same,EC50,[19],0.0047 ± 0.0008 µM
same,EC50,[20],0.0477 ± 0.0078 µM
same,EC50,[21],0.0016 ± 0.0003 µM
same,EC50,[22],0.468 ± 0.0888 µM
